Assay [1] has as its system Canis familiaris. The assay can be described thus: Antihypertensive activity in unanesthetized renal hypertensive dogs measured as Heart Rate (HR) (beats/min) at 100 mg per kg dose after peroral administration on day1. The class given is functional, Canis lupus familiaris. The note with it: route oral. The gist of the method:
(§1)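 Renal hypertensive dogs, unanesthetized. Test compound given orally once daily as a solid in a gelatin capsule. Blood pressure was taken at 1.5, 3, 6 and 24 h after each daily dose. Activity is the maximum change in mean blood pressure or heart rate over each daily session. Values are mean ± SE, with significance marked at p < 0.05.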

The subject of assay [2] is Canis familiaris. The assay can be described thus: Antihypertensive activity in unanesthetized renal hypertensive dogs measured as Heart Rate (HR) (beats/min) at 100 mg per kg dose after peroral administration on day 2. The class given is functional, Canis lupus familiaris. The note with it: route oral. The gist of the method: as §1
Assay [3] concerns Canis familiaris. Kind of assay: Antihypertensive activity in unanesthetized renal hypertensive dogs measured as Heart Rate (HR) (beats/min) at 100 mg per kg dose after peroral administration on day 3. The class given is functional, Canis lupus familiaris. The settings on record: route oral. The essentials: as §1
The subject of assay [4] is Canis familiaris. Kind of assay: Antihypertensive activity in unanesthetized renal hypertensive dogs measured as mean Blood Pressure at 100 mg per kg dose after peroral administration on day 2((p<0.05). The note with it: route oral. In kind it is functional, Canis lupus familiaris. The essentials:
as §1

Assay [5] has as its system Canis familiaris. Kind of assay: Antihypertensive activity in unanesthetized renal hypertensive dogs measured as mean Blood Pressure at 100 mg per kg dose after peroral administration on day1. In kind it is functional, Canis lupus familiaris. Also on record: unit not given beside the values. The note with it: route oral. The gist of the method:
as §1

For assay [6], the system named is Canis familiaris. Kind of assay: Antihypertensive activity in unanesthetized renal hypertensive dogs measured as mean Blood Pressure at 100 mg per kg dose after peroral administration on day 3. The settings on record: route oral. In kind it is functional, Canis lupus familiaris. The gist of the method:
as §1

Assay [7] deals with Rattus norvegicus. The assay can be described thus: The compound was tested for antihypertensive effect in spontaneously hypertensive rat (SHR), expressed as fall in blood pressure (BP) at 100 mg/kg dose given orally. In kind it is functional. The note with it: route oral. The essentials:
(§2)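 Male SHR, about 16 weeks old, with systolic pressure above 150 mmHg, held in restraint cages. Tail-cuff occlusion was raised to 250 mmHg and then lowered, after 1 h acclimation and at least 3 baseline readings. Dosing was by daily gavage in 3% cornstarch/5% PEG-400/Tween 80 for 2 or 4 days, with 4–6 rats per drug. Readings at 1, 2, 3 and 24 h; peak fall reported.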

Assay [8] deals with Rattus norvegicus. The assay can be described thus: The compound was tested for antihypertensive effect in spontaneously hypertensive rat (SHR), expressed as fall in blood pressure (BP) at 50 mg/kg dose given orally; (3/3 dead). The class given is functional.
Assay [9] relates to Canis familiaris. The assay can be described thus: Antihypertensive activity in unanesthetized renal hypertensive dogs measured as Heart Rate (HR) (beats/min) at 100 mg per kg dose after peroral administration on day 3 p<0.05. The class given is functional, Canis lupus familiaris. The note with it: route oral. The gist of the method: as §1
The test system of assay [10] is Canis familiaris. The assay can be described thus: Antihypertensive activity in unanesthetized renal hypertensive dogs measured as Heart Rate (HR) (beats/min) at 100 mg per kg dose after peroral administration on day1 (p<0.05). In kind it is functional, Canis lupus familiaris. The note with it: route oral. The gist of the method: as §1
Assay [11] has as its system Canis familiaris. The assay can be described thus: Antihypertensive activity in unanesthetized renal hypertensive dogs measured as Heart Rate (HR) (beats/min) at 100 mg per kg dose after peroral administration on day 4. The class given is functional, Canis lupus familiaris. The settings on record: route oral. The gist of the method: as §1
The subject of assay [12] is Canis familiaris. Kind of assay: Antihypertensive activity in unanesthetized renal hypertensive dogs measured as mean Blood Pressure at 100 mg per kg dose after peroral administration on day 2. The note with it: route oral. The class given is functional, Canis lupus familiaris. The essentials: as §1
For assay [13], the system named is Canis familiaris. The assay can be described thus: Antihypertensive activity in unanesthetized renal hypertensive dogs measured as mean Blood Pressure at 100 mg per kg dose after peroral administration on day 4. The settings on record: route oral. The class given is functional, Canis lupus familiaris. The essentials: as §1
For assay [14], the system named is Rattus norvegicus. Kind of assay: The compound was tested for antihypertensive effect in spontaneously hypertensive rat (SHR), expressed as fall in blood pressure (BP) at 10 mg/kg dose given orally. In kind it is functional. The note with it: route oral.
The test system of assay [15] is Rattus norvegicus. The assay can be described thus: Antihypertensive effect in spontaneously hypertensive rat (SHR), expressed as fall in blood pressure (BP) at 50 mg/kg dose given orally. In kind it is functional. The settings on record: route oral. The gist of the method: as §2
In assay [16] the test system is Rattus norvegicus. The assay can be described thus: The compound was tested for antihypertensive effect in spontaneously hypertensive rat (SHR), expressed as fall in blood pressure (BP) at 25 mg/kg dose given orally. The class given is functional. The settings on record: route oral. The gist of the method: as §2

Structures are written as SMILES.

With `O=C(O)c1ccc(NCc2cccc(Cl)c2)cn1`, the “Maximum change in heart rate” value in the assay with Canis familiaris [1] is recorded as 16. Moreover, the HR in the assay with Canis familiaris [2] and with Canis familiaris [3] was 11 in each case. The MBP with Canis familiaris [4] was -9; in the assay on Canis familiaris [5], -15; with Canis familiaris [6], -4. In the assay on Rattus norvegicus [7], the BP is on record as >60 mmHg.

Turning to `O=C(O)c1ccc(NCC2CCCCC2)cn1`, the BP with Rattus norvegicus [8] was >20 mmHg.

Take `O=C(O)c1ccc(NCc2ccccc2)cn1`: the HR with Canis familiaris [9] is 52; in the assay on Canis familiaris [10] it was 74; with Canis familiaris [2], 61; with Canis familiaris [11], 48. Further, the MBP with Canis familiaris [5] was -32; in the assay with Canis familiaris [12], -14; with Canis familiaris [6] it was -13; in the assay with Canis familiaris [13] it was -6. Besides, the values for the BP with Rattus norvegicus [14], in the assay on Rattus norvegicus [15] and with Rattus norvegicus [16] were >40 mmHg, >80 mmHg and >60 mmHg, respectively.

For the origin of these results see ChEMBL document CHEMBL1121372, “Synthesis and antihypertensive activity of 5-amino-2-pyridinecarboxylic acid derivatives” (1980).
